Assay outcomes from PubChem BioAssay.
Phagocytosis inh – inhibitors of macrophage phagocytosis | J774A.1 macrophage IgG-bead phagocytosis, imaging | inhibition, % at 5 µM | 0.07% of 110,000 active;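 active = inhibition above the mean of the plate negative controls plus 5 SD, cut at about 13% in these data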;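 note: phagocytic index as fraction of beads internalized from green versus red external bead signal; plate controls were DMSO negative control for no effect and cytochalasin-D positive control for full effect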
Measles CPE – protection of cells from measles virus | Measles virus-infected cells, CPE protection, absorbance | protection (pct of control), % at 4 µM | 1.5% of 140,000 active; in the data active = protection mostly above about 24%, no sharp cut-off; inactive = mostly below about 26%
Cav32 inh – inhibitors of human Cav3.2 T-type calcium channel. Cav3.2-expressing cells, Fluo-4 calcium fluorescence FDSS; active compounds read low. B-score at 10 µM. 4% of 100,000 active. AID 449739;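 active = single-dose well whose peak fluorescence ratio is a statistical outlier from its plate by either plate-standardised score or position-corrected B-score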
Rev-RRE block – disrupts HIV-1 Rev binding to RRE RNA | P05866 | Rev peptide-RRE RNA binding, FRET | inhibition, % at 8 µM | 0.79% of 97,000 active | AID 704;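 active = inhibition above the screen-wide mean plus 3 SD, cut at about 35% in these data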;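 note: 0% = median DMSO wells and 100% = median Neomycin B control wells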
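Test system: Cy5-tagged RRE RNA duplex with fluorescein-tagged Rev peptide | Read-out: % inhibition of FRET ratio versus controls | Probe or stimulus: Labelled Rev peptide | Incubation: 5 min RNA-compound premix plus 15 min binding step, 25 °C | Technique: FRET fluorescence readout | Benchmarks: DMSO low control, neomycin B high control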
DAT uptake mod – changed human dopamine transporter uptake under cocaine IC80; Q01959; LLC-PK1 hDAT cells, [14C]-dopamine uptake with cocaine IC80; actives deviate in either direction; B-score at 10 µM; 1.3% of 110,000 active;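 active = Z score or B-score, a plate-position-corrected score, falls beyond the plate's 99.7% confidence bounds, in either direction; inactive = both scores lie inside the 99.7% bounds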;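 note: scored against the spread of the other compound wells on the same plate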
PTK2B oligo ant – Pyk2 (human) oligomerization antagonism; Q14289; Q293 cells, Pyk2 FERM NanoBiT luminescence; active compounds read low; z-score (the deposit names both 25 µM and 10 µM); 0.83% of 99,000 active; AID 1347419;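 active = Z-score of -3 or lower, scaled per plate to the spread of control and sample wells; inactive = z-score above -3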;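 note: negative z-score means lost luminescence so less FERM oligomerization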
Target sequence (Q14289 whole entry, looked up): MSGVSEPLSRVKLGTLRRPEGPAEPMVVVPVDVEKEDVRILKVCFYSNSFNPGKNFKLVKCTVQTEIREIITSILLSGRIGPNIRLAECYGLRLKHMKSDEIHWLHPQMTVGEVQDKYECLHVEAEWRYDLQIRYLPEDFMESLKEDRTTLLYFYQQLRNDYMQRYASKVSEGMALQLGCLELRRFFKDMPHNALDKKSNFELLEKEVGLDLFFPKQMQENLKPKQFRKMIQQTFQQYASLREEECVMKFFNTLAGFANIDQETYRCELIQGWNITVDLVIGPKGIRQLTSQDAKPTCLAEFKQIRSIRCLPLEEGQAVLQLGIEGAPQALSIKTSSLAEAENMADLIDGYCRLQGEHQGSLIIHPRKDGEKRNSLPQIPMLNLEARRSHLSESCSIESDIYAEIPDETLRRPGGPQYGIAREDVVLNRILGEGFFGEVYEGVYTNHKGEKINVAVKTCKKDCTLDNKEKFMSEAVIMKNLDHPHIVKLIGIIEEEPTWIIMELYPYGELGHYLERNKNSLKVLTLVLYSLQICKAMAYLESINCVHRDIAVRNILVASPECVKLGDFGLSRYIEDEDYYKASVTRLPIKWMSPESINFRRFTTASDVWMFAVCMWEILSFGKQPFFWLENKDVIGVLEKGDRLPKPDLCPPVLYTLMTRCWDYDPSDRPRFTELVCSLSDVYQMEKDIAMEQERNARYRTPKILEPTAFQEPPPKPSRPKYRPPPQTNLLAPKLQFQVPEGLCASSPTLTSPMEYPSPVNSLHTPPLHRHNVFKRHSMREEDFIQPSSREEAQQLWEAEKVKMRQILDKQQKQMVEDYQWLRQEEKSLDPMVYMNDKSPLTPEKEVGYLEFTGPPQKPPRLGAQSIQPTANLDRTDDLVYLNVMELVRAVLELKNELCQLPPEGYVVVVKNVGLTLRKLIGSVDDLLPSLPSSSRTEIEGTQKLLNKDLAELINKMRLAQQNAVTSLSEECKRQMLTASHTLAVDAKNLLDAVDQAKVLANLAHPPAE
An asterisk follows results filed as active; . = no result given; + = active, no number; [ ] = dose if it differs, or a comment. Only some compounds are listed: those with a hit (about 5.9% of all), similar ones and a draw of the others.

SMILES	Phagocytosis inh	Measles CPE	Cav32 inh	Rev-RRE block	DAT uptake mod	PTK2B oligo ant
O=C(c1ccc2c(c1)OCO2)N1CCC2(CC1)Oc1ccc(F)cc1C(=O)C21CC(c2ccccc2)=NO1 (configuration not stated)	.	.	-1.16	.	0.35	.
N#CCSc1nc2c(c(=O)n1Cc1ccco1)C1(CCCC1)Cc1ccccc1-2	-2.2	.	-6.15*	9.6	0.191	-1
CCS(=O)(=O)N1CCC(C(=O)N2CCc3ccccc3C2)CC1	-3.5	2.6	.	7.4	.	-0.28
Cn1nnc2cc(C(=O)N3CCN(c4ccccc4)CC3)ccc21	.	43.1*	0.19	5.7	0.581	-0.47
Cc1ccc(S(=O)(=O)N(CC(=O)N2CCN(c3ccccc3F)CC2)C2CCCCC2)cc1	-0.7	2.1	-4.75*	5.9	0.642	-1.62
COc1ccc(NC(=O)C2CCCN(S(=O)(=O)c3ccc(C)cc3)C2)cc1OC (configuration not stated)	.	1.8	0.651	12.5	0.552	-0.27
CN(C(=O)c1ccc2c(c1)C(=O)N(CCC1=CCCCC1)C2=O)C1CCCCC1	.	8.1	-6.13*	6.2	-0.429	.
CC1=C(C(=O)OCc2ccccc2)C(c2ccc(Cl)cc2)NC(=O)N1CCCCCC(=O)O (configuration not stated)	.	3.4	0.143	.	1.65	.
Cc1cc(-c2csc(N)n2)c(C)n1C	1.6	18.1	0.0398	10.6	-0.0236	-0.54
Cc1[nH]nc(-c2ccc(OCc3cnn(-c4ccccc4)c3)c(C)c2O)c1Oc1ccccc1	-0.2	2.2	0.979	16.9	0.819	-0.5
CN(C)S(=O)(=O)c1ccc(S(=O)(=O)NC2CCOC(C)(C)C2)cc1 (configuration not stated)	.	6.4	-1.83	7.6	0.0138	0.02
Cc1ccc2nc(CSc3nnc(Cc4cccs4)n3C3CCCCC3)cc(=O)n2c1	-0.1	10.4	1.54	2.3	0.777	0.87
O=C(O)c1nn(-c2ccccc2)nc1-c1nn(-c2ccccc2)nc1C(=O)O	.	17.2	-0.0944	6.0	-1.12	2
S=C1COC(c2ccccc2)N1c1ccccc1 (configuration not stated)	.	6.6	0.234	1.8	-0.498	0.44
O=C(COc1ccc(S(=O)(=O)NCc2ccccc2)cc1)NCC1CCCO1 (configuration not stated)	23.6*	7.9	0.393	-1.9	1.44	0.52
CC1CCCCC1NC(=O)c1ccc(S(=O)(=O)N2CCCC2)cc1 (configuration not stated)	-1.6	9.2	0.176	0.6	0.204	0.3
Cn1c(C(=O)NCc2ccc3c(c2)OCO3)cc2sccc21	-0.2	15.4	-2.34	0.9	0.412	-0.92
CCCCC(=O)N/N=C/c1ccc(N2CCOCC2)c([N+](=O)[O-])c1	-3.4	0.6	.	.	.	.
CCCCc1ccc(S(=O)(=O)NCCc2ccncc2)cc1	-2.3	3.2	-3.64*	13.4	-0.117	-0.01
O=C1[C@@H]2C(c3ccccc3Cl)=NO[C@@H]2C(=O)N1Cc1ccccc1	-0.6	16.6	-0.782	1.8	0.787	0.28
Cc1nc([N+](=O)[O-])c(Br)n1CC(=O)c1ccc2ccccc2c1	+	9.0	0.797	9.7	0.368	-2.09
COc1ccc2ccccc2c1C(O)c1nccn1C (configuration not stated)	-0.9	0.4	-5.57*	134.7*[fluorescence artefact?]	0.192	-0.38
CS(=O)(=O)N(CC(=O)NCCSc1ccccn1)c1cccc2ccccc12	5.5	19.8	.	.	.	.
CCn1c2ccccc2c2cc(/C=N/NC(=O)c3cccc(C)c3)ccc21	-1.0	0.1	-4.19*	5.4	1.53	-0.46
CCOc1ccc(-c2[nH]ncc2Oc2ccccc2OCC)c(O)c1	-0.8	9.2	-2.83	16.1	0.163	-1.71
SMILES	Phagocytosis inh	Measles CPE	Cav32 inh	Rev-RRE block	DAT uptake mod	PTK2B oligo ant
Cc1ccc(CN2C(=O)CCSc3ccc(Cl)cc32)cc1	-3.7	7.2	-4.9*	9.3	0.131	-1.47
CC(C)(C)c1ccc(-c2n[nH]c(=S)n2/N=C/c2ccncc2)cc1	-2.9	4.6	.	.	.	.
CC(C)C[C@H]1C(=O)N2CCC[C@H]2[C@]2(O)O[C@](NC(=O)[C@@H]3C=C4c5cccc6[nH]c(Br)c(c56)CC4N(C)C3)(C(C)C)C(=O)N12 (some centres not stated)	.	27.9	-4.76*	.	1.78	.
CCCCNC(=S)Nc1cc([N+](=O)[O-])ccc1C	.	4.7	.	.	.	.
CCSc1cc(N2CCCC2)nc(-c2ccccc2Cl)n1	-2.1	4.2	.	.	.	.
CSCCC(NC(=O)c1cccc([N+](=O)[O-])c1)C(=O)O (configuration not stated)	-8.0	17.8	.	.	.	.
CC(Nc1cc(N2CCOCC2)ccc1[N+](=O)[O-])c1ccccc1 (configuration not stated)	-7.8	12.3	.	.	.	.
O=P(CCCCCCCCCP(=O)(c1ccccc1)c1ccccc1)(c1ccccc1)c1ccccc1	.	7.8	-9.56*	7.3	2.91*	-2.27
O=C(Nc1ccccc1-c1nnc(SCc2ccccc2)o1)c1ccccc1	.	3.2	-5.76*	12.9	-0.358	-0.67
CC(NC(=O)C1(c2cccs2)CCOCC1)c1ccccc1 (configuration not stated)	-3.7	25.9	.	.	.	.
Cc1cccc(C)c1C(=NCCCN(C)C)c1ccccc1	-3.1	10.1	.	.	.	.
Cc1ccc(/C=N/NC(=O)c2csc3c2CCCC3)cc1	1.9	6.2	-4.88*	7.2	-0.0757	-0.12
Nc1nc2sc3c(c2cc1C(=O)N1CCOCC1)CCCC3	-0.5	5.3	-0.0223	3.9	0.575	1.12
O=C(CN(C(=O)CSc1nc2ccccc2o1)c1cccc(F)c1)NC1CCCCC1	.	0.8	-5.63*	7.6	-0.338	-0.46
NC(=S)Cc1nc2n(n1)Cc1ccccc1-2	0.3	49.6*	1.02	2.2	0.0604	0.25
C/C(=N\NC(=O)CC1N=C(Cc2ccccc2)NNC1=O)c1ccc(C)cc1 (configuration not stated)	.	4.8	0.0969	-2.4	-1.13	-0.12
COc1ccc(S(=O)(=O)N2CCCN(CC(=O)C(C)(C)C)CC2)cc1	.	48.2*	0.576	7.3	0.00689	0.64
CC(=O)C1=C(C)Nc2ncnn2C1c1ccccc1Cl (configuration not stated)	-0.1	100.7*	-1.92	3.4	-0.81	-0.65
NCCCC[C@H](NC(=O)C1CCNCC1)c1nnc(CN)o1	.	.	0.137	.	-0.667	.
O=C(CCNS(=O)(=O)c1ccc(Br)s1)N1CCN(c2ccccc2)CC1	.	10.7	-5.5*	5.0	-0.478	1.25
CN(CCOc1ccc(Cl)cc1)c1ccc(S(=O)(=O)N2CCCCC2)cn1	0.6	34.0	-6.36*	11.5	0.945	-0.98
CCOC(=O)c1ccc(Oc2nc(NC(C)(C)C)nc(N(C)C)n2)cc1	-1.0	2.5	-7.11*	8.3	0.579	-1.56
COc1cc(OC)nc(Oc2ccccc2C(=O)Oc2cccc(C)c2)n1	.	5.2	-1.81	8.0	0.903	-2.71
O=S(=O)(c1ccc(Oc2ccc(Cl)cc2)c(S(=O)(=O)N2CCCCC2)c1)N1CCCCC1	.	6.3	-3.49*	6.2	-1.75	0.7
CCCOC(=O)Oc1ccc2c(=O)c(Oc3cc(C)cc(C)c3)coc2c1	-2.0	20.1*	.	.	.	.
O=C1C=C(NCc2ccc(Cl)cc2)CCC1	-7.8	18.2	.	.	.	.
